The target in assay [1] is T1, Gasdermin-D (Homo sapiens) (UniProt P57764).
T1 sequence (whole entry): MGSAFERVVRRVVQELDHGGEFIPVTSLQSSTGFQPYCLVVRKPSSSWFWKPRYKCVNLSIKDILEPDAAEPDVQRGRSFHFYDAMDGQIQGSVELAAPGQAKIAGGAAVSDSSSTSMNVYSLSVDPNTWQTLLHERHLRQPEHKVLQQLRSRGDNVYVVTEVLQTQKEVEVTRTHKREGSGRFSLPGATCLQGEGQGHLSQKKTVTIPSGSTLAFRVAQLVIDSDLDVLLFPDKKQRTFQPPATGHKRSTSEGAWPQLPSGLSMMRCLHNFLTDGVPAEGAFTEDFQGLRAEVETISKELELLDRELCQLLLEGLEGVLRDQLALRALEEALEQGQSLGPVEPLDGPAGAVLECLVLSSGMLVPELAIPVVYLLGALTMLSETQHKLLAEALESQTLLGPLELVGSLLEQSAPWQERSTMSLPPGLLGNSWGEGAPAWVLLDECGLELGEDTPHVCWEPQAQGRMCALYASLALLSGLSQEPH
Kind of assay: Inhibition of N-terminal GSDMD p30 fragment-mediated pyroptotic-cell death in doxycyclin-treated human HEK293T cells assessed as cell death at 5 uM by LDH assay. Type of assay: cell-based. To be noted: HEK-293T.

In assay [2] the test system is Mus musculus. The assay can be described thus: Antiinflammatory activity against LPS-induced sepsis C57BL/6J mouse model assessed as reduction in alveolar epithelial architecture damage at 20 mg/kg, iv administered as single dose for 1 hr prior to LPS challenge and measured after 48 hrs by hematoxylin-eosin staining based inverted microscopy analysis. It counts as functional, organism-based.

Assay [3] concerns THP-1. The assay can be described thus: Inhibition of pyroptosis in LPS-primed human THP1 assessed as reduction in nigericin-induced cell death at 0.1 to 20 uM by LDH assay. Type of assay: functional, cell-based. The method in brief: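 THP-1 cells induced to pyroptosis. Cell death read by LDH release and pore formation by PI uptake. Means ± SE, ≥3 experimental replicates.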

The test system of assay [4] is Mus musculus. The assay can be described thus: Antiinflammatory activity against LPS-induced sepsis C57BL/6J mouse model assessed as increase in median survival time at 20 mg/kg, iv administered as single dose for 30 min prior to LPS challenge.
The target in assay [5] is T2, Gasdermin-D (Mus musculus) (UniProt Q9D8T2).
T2 sequence (whole entry): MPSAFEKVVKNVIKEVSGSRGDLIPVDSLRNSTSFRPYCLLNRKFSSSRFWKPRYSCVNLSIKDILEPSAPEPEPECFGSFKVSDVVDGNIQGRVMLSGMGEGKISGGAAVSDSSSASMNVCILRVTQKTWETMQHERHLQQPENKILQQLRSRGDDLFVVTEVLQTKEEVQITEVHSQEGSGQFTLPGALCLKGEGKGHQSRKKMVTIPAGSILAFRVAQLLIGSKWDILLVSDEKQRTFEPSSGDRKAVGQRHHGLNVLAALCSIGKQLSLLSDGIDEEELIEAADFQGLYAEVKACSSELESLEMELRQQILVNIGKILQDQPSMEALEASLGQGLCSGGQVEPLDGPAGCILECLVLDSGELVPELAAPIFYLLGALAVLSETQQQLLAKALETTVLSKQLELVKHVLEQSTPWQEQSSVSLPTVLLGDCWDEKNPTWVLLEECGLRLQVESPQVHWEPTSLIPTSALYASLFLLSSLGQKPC
Kind of assay: Inhibition of GSDMD cytosol-plasma membrane translocation in LPS-primed immortalized mouse […] cells at 5 uM followed by subsequent nigericin stimulation by immunofluorescence assay. As to conditions: J774.A1. Type of assay: cell-based. The method in brief:
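Macrophages were LPS-primed, then stimulated with nigericin, in immortalized and primary cells. Anti-GSDMD immunofluorescence, with line-intensity histograms of cytosol versus plasma-membrane localization. Mean ± SEM, n ≥ 3 independent experiments.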

The subject of assay [6] is J774.A1. The assay can be described thus: Inhibition of pyroptosis cell death in LPS-primed immortalized mouse […] cells assessed as effect on nigericin-induced cell morphological changes by propidium iodide staining based confocal microscopy. It counts as functional. The method, boiled down: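 Primary BMDM and J774A.1 cells treated with LPS and nigericin. Swelling, bubble formation and propidium iodide uptake visualized by epifluorescence microscopy.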

For assay [7], the species on record is Danio rerio. The assay can be described thus: Antiinflammatory immunity against LPS-induced sepsis in […]:eGFP zebrafish larva assessed as decrease in macrophage infiltration in intestine at 5 uM measured at 7 dpf by confocal microscopic analysis. It counts as functional, organism-based. The method, boiled down: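 Zebrafish sepsis model using Tg(mpeg1:eGFP) larvae with GFP-labelled macrophages, treated at 5 μM. Intestine imaged by confocal microscopy at 7 days post fertilization, and macrophages counted in the imaged region.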

Assay [8] concerns BMDM. The assay can be described thus: Inhibition of pyroptosis cell death in LPS-primed C57BL/6 mouse primary BMDM assessed as reduction in nigericin-induced IL-1beta secretion. Type of assay: functional, cell-based. The method, boiled down:
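Primary murine macrophages primed with LPS and stimulated with nigericin across a dose range. IL-1β release, LDH release and Alamar blue measured. Means ± SE, ≥3 experimental replicates.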

Assay [9] concerns J774.A1. The assay can be described thus: Inhibition of caspase-1 recruitment to inflammasome in LPS-primed immortalized mouse […] cells assessed as nigericin-induced colocalization of caspase-1 and ASC at 5 uM by immunostaining based confocal microscopy. Type of assay: functional, cell-based. The method in brief: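 Caspase-1 and ASC colocalization: Pearson's correlation coefficient calculated in 20 to 25 randomly selected cells.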

Assay [10] concerns the target T3, Caspase-1 (Mus musculus) (UniProt P29452).
T3 sequence (whole entry): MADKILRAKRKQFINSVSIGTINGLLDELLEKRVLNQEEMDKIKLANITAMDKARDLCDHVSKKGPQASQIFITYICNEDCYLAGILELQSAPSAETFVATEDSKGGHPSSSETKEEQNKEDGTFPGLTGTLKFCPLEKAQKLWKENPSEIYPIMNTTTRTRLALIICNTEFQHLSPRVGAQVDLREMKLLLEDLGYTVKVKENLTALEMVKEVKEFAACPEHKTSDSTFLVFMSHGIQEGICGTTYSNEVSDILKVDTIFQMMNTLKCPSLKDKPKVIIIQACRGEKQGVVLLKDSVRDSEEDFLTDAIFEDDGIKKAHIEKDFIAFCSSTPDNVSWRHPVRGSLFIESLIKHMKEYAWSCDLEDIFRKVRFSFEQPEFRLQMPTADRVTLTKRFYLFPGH
The assay can be described thus: Inhibition of caspase-1 activity in LPS-primed immortalized mouse […] cells assessed as reduction in nigericin-induced GSDMD cleavage at 5 uM by Western blot analysis. It counts as cell-based. To be noted: J774.A1. The method, boiled down:
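Western blot for GSDMD cleavage in immortalized macrophages, with tubulin as loading control. Representative of n ≥ 3 independent experiments.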

Assay [11] has as its target NACHT, LRR and PYD domains-containing protein 3 (Mus musculus) (UniProt Q8R4B8). The assay can be described thus: Activation of NLRP3 inflammasome in LPS-primed mouse […] cells assessed as suppression of ATP-induced pyroptosis at 5 uM. Type of assay: cell-based. To be noted: J774.A1. The method, boiled down:
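ATP used as a separate NLRP3 inflammasome activator in macrophages to induce pyroptosis.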

The test system of assay [12] is J774.A1. Kind of assay: Inhibition of pyroptosis in LPS-primed immortalized mouse […] cells followed by subsequent nigericin stimulation by imaging analysis. Type of assay: functional, cell-based.
Assay [13] has as its system BMDM. The assay can be described thus: Induction of ROS generation in LPS-primed C57BL/6 mouse primary BMDM assessed as increase in nigericin-induced ROS level at 5 uM by DCFH-DA probe based FACS analysis. It counts as functional, cell-based. The method in brief:
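Nigericin-stimulated macrophages loaded with DCFH-DA; ROS read as a shift in fluorescence by flow cytometry.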

Active and inactive are the calls of the source. The rule behind the calls is not given here.

A word on the EC50: it is the midpoint of the concentration-response curve. A low value points to an effect from little substance.

Chain of NACHT, LRR and PYD domains-containing protein 3 (Mus musculus) (Q8R4B8 whole entry, the tested form may be a part): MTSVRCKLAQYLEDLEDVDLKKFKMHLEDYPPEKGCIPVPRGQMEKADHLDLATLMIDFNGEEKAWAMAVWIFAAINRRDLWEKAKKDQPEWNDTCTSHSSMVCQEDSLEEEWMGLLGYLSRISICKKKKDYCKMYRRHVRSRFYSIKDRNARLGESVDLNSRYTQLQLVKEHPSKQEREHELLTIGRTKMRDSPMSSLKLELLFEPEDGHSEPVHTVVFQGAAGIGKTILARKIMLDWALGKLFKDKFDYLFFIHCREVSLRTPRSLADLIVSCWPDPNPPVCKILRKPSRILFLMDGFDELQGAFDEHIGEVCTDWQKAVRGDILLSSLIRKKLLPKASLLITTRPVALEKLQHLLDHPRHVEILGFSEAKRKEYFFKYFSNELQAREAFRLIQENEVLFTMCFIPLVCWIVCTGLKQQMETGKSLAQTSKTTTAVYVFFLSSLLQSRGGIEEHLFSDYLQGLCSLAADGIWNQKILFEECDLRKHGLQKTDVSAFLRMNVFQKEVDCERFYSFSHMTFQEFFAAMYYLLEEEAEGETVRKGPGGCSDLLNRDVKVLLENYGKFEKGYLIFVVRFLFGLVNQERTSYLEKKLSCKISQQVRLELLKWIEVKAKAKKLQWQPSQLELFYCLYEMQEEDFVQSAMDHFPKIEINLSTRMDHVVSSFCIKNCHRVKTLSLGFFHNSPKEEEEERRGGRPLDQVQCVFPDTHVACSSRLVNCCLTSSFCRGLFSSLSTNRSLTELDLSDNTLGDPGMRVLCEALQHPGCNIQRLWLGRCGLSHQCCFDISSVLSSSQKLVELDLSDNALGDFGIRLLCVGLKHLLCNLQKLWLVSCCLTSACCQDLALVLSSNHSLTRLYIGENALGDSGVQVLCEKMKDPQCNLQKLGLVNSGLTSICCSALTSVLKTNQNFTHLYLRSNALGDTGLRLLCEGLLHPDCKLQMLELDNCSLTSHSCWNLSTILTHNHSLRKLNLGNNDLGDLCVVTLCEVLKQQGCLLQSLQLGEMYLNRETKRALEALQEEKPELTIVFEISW

On to `CCOC(CN1C(=O)C(NC(=O)Nc2ccc(C)cc2)(C(F)(F)C(=O)Nc2ccc(C)cc2)c2ccccc21)OCC` (stereo not drawn), for which the inhibition result in [1] is “inactive”. Besides, the outcome in [2], in [7], in assay [11] and in assay [13] was Active. The inhibition entry in assay [3], in assay [5], in assay [6], in assay [9] and in assay [10] was “Active” in each case. Besides, the MST in assay [4] is 8 h. The inhibition result in [8] is “Dose-dependent effect”. Also, the EC50 in assay [12] was determined as 5.5 µM.

The record behind these values is ChEMBL document CHEMBL4619791, “3-Difluoroalkyl Quaternary Oxindoles Inhibit Macrophage Pyroptosis by Blocking Inflammasome Recruitment of Caspase-1” (ACS Med Chem Lett, 2020).
